A short description of assay [1]: Inhibition of Mycobacterium smegmatis recombinant DprE1 using farnesylphosphoryl-beta-D-ribofuranose as substrate assessed as conversion of amplex red to resorufin after 30 mins. Further details: species or system Mycolicibacterium smegmatis. In a few lines:
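Msm DprE1 (thioredoxin-6His fusion of Msm Rv3790) at 75 nM, preincubated 30 min with 10 μM FAD. Buffer: 50 mM glycylglycine pH 8.5, 200 mM potassium glutamate, 0.002% Brij-35, 2% DMSO, 25 °C. Started with 300 μM farnesylphosphoryl-β-D-ribofuranose, 0.01 mg/mL HRP and 50 μM Amplex Red.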

Assay [2] has as its system Haemophilus influenzae. Briefly: Antimicrobial activity against Haemophilus influenzae ARC158 at 100 uM. In kind it is functional, organism-based. The method in brief: (§1)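 Nonmycobacterial panel of Candida albicans, Gram-negative and Gram-positive pathogens.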
Assay [3] has as its system Streptococcus pneumoniae. Briefly: Antimicrobial activity against Streptococcus pneumoniae ARC548 at 100 uM. It counts as functional, organism-based. The method in brief:
as §1

Assay [4] relates to Pseudomonas aeruginosa. Kind of assay: Antimicrobial activity against Pseudomonas aeruginosa ARC545 at 100 uM. It counts as functional, organism-based. In a few lines:
as §1

Assay [5] deals with Mycolicibacterium smegmatis. Kind of assay: Antimicrobial activity against Mycobacterium smegmatis ATCC 607 at 100 uM. In kind it is functional, organism-based.
In assay [6] the test system is Staphylococcus aureus. Briefly: Antimicrobial activity against Staphylococcus aureus ARC517 at 100 uM. It counts as functional, organism-based. In a few lines: as §1
Assay [7] has as its system Escherichia coli. Kind of assay: Antimicrobial activity against Escherichia coli ARC524 at 100 uM. It counts as functional, organism-based. The method in brief:
as §1

Assay [8] has as its system Candida albicans. Briefly: Antimicrobial activity against Candida albicans ARC527 at 100 uM. In kind it is functional, organism-based. In a few lines:
as §1

Assay [9] has as its system Mycobacterium tuberculosis. Kind of assay: Antimycobacterial activity against Mycobacterium tuberculosis H37Rv under hypoxic condition after 6 days by resazurin assay. In kind it is functional. On the technique in general: Resazurin is reduced to fluorescent resorufin, in cell work by metabolically active cells.
Assay [10] concerns Escherichia coli. Kind of assay: Antimicrobial activity against Escherichia coli ARC523 at 100 uM. In kind it is functional, organism-based. In a few lines: as §1
In assay [11] the test system is Haemophilus influenzae. Kind of assay: Antimicrobial activity against Haemophilus influenzae ARC446 at 100 uM. In kind it is functional, organism-based. The method in brief:
as §1

For assay [12], the system named is Mycolicibacterium smegmatis. Briefly: Antimicrobial activity against Mycobacterium smegmatis mc2155 at 100 uM. In kind it is functional, organism-based. The settings on record: str. MC2 155.
The test system of assay [13] is Mycobacterium tuberculosis. Briefly: Antimycobacterial activity against Mycobacterium tuberculosis H37Rv after 5 days by standard microdilution method. It counts as functional. The settings on record: 120 h. A general note: Broth dilution looks for growth in wells or tubes with falling amounts of substance.
Assay [14] concerns Pseudomonas aeruginosa. Briefly: Antimicrobial activity against Pseudomonas aeruginosa ARC546 at 100 uM. In kind it is functional, organism-based. In a few lines: as §1
Assay [15] concerns Klebsiella pneumoniae. Kind of assay: Antimicrobial activity against Klebsiella pneumoniae ARC1865 at 100 uM. In kind it is functional, organism-based. In a few lines: as §1

In brackets after ≈: the same amount, converted by molar mass. Activity calls are given as the source filed them. No cut-off for these calls is given here.

The source of these data is ChEMBL document CHEMBL3286182, “4-aminoquinolone piperidine amides: noncovalent inhibitors of DprE1 with long residence time and potent antimycobacterial activity” (J Med Chem, 2014).

As usually defined, the IC50 is the concentration that gives 50% inhibition. The term MIC denotes the least concentration at which growth counts as inhibited. A high value points to a less susceptible organism. `Cn1ncc(C(=O)N2CCC(Nc3cc(=O)[nH]c4c(F)c(F)ccc34)CC2)c1Cl`: the IC50 in assay [1] is 9 nM. Further, the result in assay [2], in [3], in assay [4], in assay [5], in [6] and in assay [7] was inactive. In addition, the result in assay [8], in assay [9], in [10], in assay [11], in assay [12] and in assay [14] was inactive. Besides, the result in assay [15] was inactive. In assay [13], this molecule yielded an MIC of 1.6 µM (≈ 0.675 µg/mL).

Take `Cn1ncc(C(=O)N2CCC(Oc3cc(=O)[nH]c4ccccc34)CC2)c1Cl`: the IC50 in [1] stood at 8000 nM. Besides, the result in [2], in assay [3], in assay [4], in [5], in assay [6] and in [7] was inactive. Also, the result in assay [8], in assay [9], in assay [10], in [11], in [12] and in assay [14] was inactive. In addition, the result in assay [15] was inactive. Moreover, in assay [13], the MIC turned out to be 50 µM (≈ 19.3 µg/mL).

On to `Cn1ncc(C(=O)N2CC(Nc3cc(=O)[nH]c4ccccc34)C2)c1Cl`, for which the IC50 in [1] came to 1800 nM. Also, in [13], the minimal inhibitory concentration (MIC) turned out to be 50 µM (≈ 17.9 µg/mL).

`Cc1onc(C(=O)N2[C@@H]3CC[C@H]2C[C@@H](Nc2cc(=O)[nH]c4cc(F)c(F)cc24)C3)c1C`: the IC50 in assay [1] was determined as 7 nM. Besides, in [13], the minimal inhibitory concentration (MIC) was 0.06 µM (≈ 0.0257 µg/mL).

Regarding `Cc1c(C(=O)N2CCC(Nc3cc(=O)[nH]c4ccc(F)cc34)CC2)nnn1C`, the IC50 in [1] was determined as 11 nM. The result in assay [2], in assay [3], in assay [4], in assay [5], in assay [6] and in assay [7] was inactive. Also, the outcome in assay [8], in assay [9], in [10], in assay [11], in assay [12] and in assay [14] was inactive. Besides, the result in [15] was inactive. Also, the MIC in assay [13] was 3.5 µM (≈ 1.35 µg/mL).

In the case of `Cn1ncc(C(=O)N2CCC(Nc3n[nH]c4ccc(F)cc34)CC2)c1Cl`, the IC50 in assay [1] is 113 nM. In addition, the MIC in assay [13] was > 100 µM.

As for `Cn1ncc(C(=O)N2CCC(Nc3cc(=O)[nH]c4ccc(F)cc34)CC2)c1C(F)(F)F`, the IC50 in [1] came out at 21 nM. In addition, the outcome in [2], in assay [3], in [4], in assay [5], in assay [6] and in [7] was inactive. Besides, the outcome in assay [8], in [9], in [10], in assay [11], in assay [12] and in assay [14] was inactive. Moreover, the outcome in [15] was inactive. This molecule came in with a minimal inhibitory concentration (MIC) in assay [13] of 6.2 µM (≈ 2.71 µg/mL).

In the case of `Cn1ncc(C(=O)N2[C@@H]3CC[C@H]2C[C@@H](Nc2cc(=O)[nH]c4cc(F)c(F)cc24)C3)c1Cl`, in assay [1], the half-maximal inhibitory concentration (IC50) worked out at 9 nM. Also, the MIC in assay [13] worked out at 0.06 µM (≈ 0.0269 µg/mL).

Regarding `COc1cc(NC2CCN(C(=O)c3cnn(C)c3Cl)CC2)c2ccccc2n1`, in assay [1], the half-maximal inhibitory concentration (IC50) was 78000 nM. Besides, the MIC in assay [13] was > 200 µM.

Take `Cn1ncc(C(=O)N2[C@@H]3CC[C@H]2C[C@@H](Nc2cc(=O)n(C)c4ccc(F)cc24)C3)c1Cl`: the concentration for half-maximal inhibition (IC50) in [1] worked out at 12 nM. 0.25 µM (≈ 0.111 µg/mL) was the least that counted as inhibitory in assay [13] (MIC).

On to `Cn1ncc(C(=O)N2CCC(Nc3cc(=O)[nH]c4cc(F)ccc34)CC2)c1Cl`, for which the half-maximal inhibitory concentration (IC50) in [1] is 7 nM. For the same molecule, the result in assay [2], in assay [3], in assay [4], in [5], in [6] and in assay [7] was inactive. For the same molecule, the result in assay [8], in assay [9], in assay [10], in assay [11], in assay [12] and in [14] was inactive. The result in [15] was inactive. Also, the lowest concentration to inhibit growth in assay [13] (MIC) was 3.1 µM (≈ 1.25 µg/mL).

In the case of `Cc1onc(C(=O)N2CCC(Nc3cc(=O)[nH]c4cc(F)c(F)cc34)CC2)c1C`, the IC50 in assay [1] was determined as 18 nM. The outcome in assay [2], in assay [3], in assay [4], in assay [5], in assay [6] and in assay [7] was inactive. Besides, the result in assay [8], in assay [9], in [10], in assay [11], in [12] and in assay [14] was inactive. The result in [15] was inactive. The lowest concentration to inhibit growth in assay [13] (MIC) was 0.2 µM (≈ 0.0805 µg/mL).

With `Cn1ncc(C(=O)N2CCC(Nc3cc(=O)[nH]c4ccccc34)C2)c1Cl` (stereo not drawn), the IC50 in assay [1] was 4700 nM. For the same molecule, the minimum inhibitory concentration (MIC) in assay [13] is > 200 µM.

In the case of `C[C@H]1C[C@@H](Nc2cc(=O)[nH]c3ccccc23)CCN1C(=O)c1cnn(C)c1Cl`, the IC50 in assay [1] was > 10000 nM. Besides, the minimal inhibitory concentration (MIC) in [13] is > 200 µM.

`Cn1ncc(C(=O)N2[C@@H]3CC[C@H]2C[C@@H](Nc2cc(-c4ccccc4)[nH]c(=O)c2)C3)c1Cl`: in assay [1], the IC50 was found to be 53 nM. In assay [13], this molecule registered a minimal inhibitory concentration (MIC) of 1.6 µM (≈ 0.701 µg/mL).

As to `Cn1ncc(C(=O)N2CCC(Nc3cc(-c4ccccc4)[nH]c(=O)c3)CC2)c1Cl`, the IC50 in assay [1] is 3000 nM. The molecule further came in with an MIC in [13] of 50 µM (≈ 20.6 µg/mL).

As to `C[C@H]1C[C@H](Nc2cc(=O)[nH]c3ccccc23)CCN1C(=O)c1cnn(C)c1Cl`, the 50% inhibitory concentration (IC50) in [1] was determined as 26 nM. Moreover, the lowest concentration to inhibit growth in [13] (MIC) was 12.5 µM (≈ 5 µg/mL).

For the molecule `Cn1ncc(C(=O)N2[C@@H]3CC[C@H]2C[C@H](Nc2cc(=O)[nH]c4ccc(F)cc24)C3)c1Cl`, in [1], the IC50 was determined as 43000 nM. The MIC in assay [13] was > 200 µM.

On to `Cn1ncc(C(=O)N2CCC(Nc3cnnc4ccccc34)CC2)c1Cl`, for which the concentration for half-maximal inhibition (IC50) in [1] is > 10000 nM. Besides, the MIC in assay [13] is > 200 µM.

`Cn1ncc(C(=O)N2[C@@H]3CC[C@H]2C[C@@H](Nc2cc(=O)n(C)c4cc(F)c(F)cc24)C3)c1Cl`: the IC50 in assay [1] came to 8 nM. Also, the MIC in assay [13] turned out to be 0.12 µM (≈ 0.0554 µg/mL).
